Drawing on PubChem BioAssay, this text covers activation, outcome and potentiation for 40 compounds.

Active and inactive are the calls of the source.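 Rule for the calls, unless noted: active = duplicate-averaged activation above buffer control mean plus 5 SD of those controls; inactive = the rest.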

Sequence of Potassium voltage-gated channel subfamily KQT member 1 (Homo sapiens) (P51787 whole entry, looked up): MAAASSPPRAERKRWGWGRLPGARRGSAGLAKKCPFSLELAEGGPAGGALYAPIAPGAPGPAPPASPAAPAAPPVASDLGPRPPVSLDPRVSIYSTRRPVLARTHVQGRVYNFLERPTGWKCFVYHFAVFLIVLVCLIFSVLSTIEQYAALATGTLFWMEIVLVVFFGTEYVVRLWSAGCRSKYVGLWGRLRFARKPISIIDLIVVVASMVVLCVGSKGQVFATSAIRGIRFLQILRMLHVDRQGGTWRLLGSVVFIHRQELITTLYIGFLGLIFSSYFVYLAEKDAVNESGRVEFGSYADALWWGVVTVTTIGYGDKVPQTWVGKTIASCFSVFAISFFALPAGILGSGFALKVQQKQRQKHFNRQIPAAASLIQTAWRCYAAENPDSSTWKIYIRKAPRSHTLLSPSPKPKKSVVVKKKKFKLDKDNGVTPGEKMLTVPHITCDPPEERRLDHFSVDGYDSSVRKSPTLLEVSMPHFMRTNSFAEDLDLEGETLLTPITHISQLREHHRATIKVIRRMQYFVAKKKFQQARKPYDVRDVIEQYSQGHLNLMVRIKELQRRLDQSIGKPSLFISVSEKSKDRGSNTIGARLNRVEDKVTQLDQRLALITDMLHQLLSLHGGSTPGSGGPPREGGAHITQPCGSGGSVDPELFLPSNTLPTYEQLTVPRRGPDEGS

Test system in one assay: not listed separately
The assay can be described thus: thallium flux activation in parental CHO cells, counter-screen for KCNQ1 potentiator project (AID 493006). Particulars: parental CHO-K1 cells, FluxOR thallium flux, at 10 µM; active compounds read high. Summed up:
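Test system: parental CHO-K1 cells, FluxOR dye-loaded / Probe or stimulus: potassium plus thallium depolarizing stimulus, 5x stock 12.5 mM K2SO4, Tl2SO4 / Timing: overnight 37 °C plating, 90 min dye, 20 min dark compound / Measured by: kinetic thallium-flux fluorescence / Read-out: max-minus-min fluorescence over baseline, percent of buffer-to-R-L3 span / Benchmarks: buffer and R-L3 controls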
For `COCCn1c(=S)[nH]c2sc3c(c2c1=O)CCC(C)C3` (stereo not given), the activation was 541% (active).

Take `Cc1ccc(C)c(NC(=S)NC(=O)c2cncc(Br)c2)c1`: the outcome was inactive.

Take `CCOC(=O)C1CCN(C(=O)c2c(C)oc3c2C(=O)c2ccccc2C3=O)CC1`: the outcome was inactive.

In the case of `O=C(NC(=S)Nc1ccccc1N1CCCCC1)c1ccc(F)cc1Cl`, the outcome was inactive.

As for `COc1ccc(C2c3ccc4ccccc4c3Oc3ncn(CCCO)c(=N)c32)cc1` (stereo not given), the outcome was inactive.

In the case of `O=S(=O)(NCCOc1ccccc1)c1ccc2ccccc2c1`, the outcome was inactive.

For the compound `Oc1[nH]c2ccc(Br)cc2c1N=NC(=S)NCC1CCCO1` (stereo not given), the activation was 182% (active).

As for `CNc1ccccc1C(=O)OC(C)C(=O)Nc1ccc(Cl)cn1` (stereo not given), the result was inactive.

Take `O=C(NCCCn1ccnc1)c1cc(C2CC2)on1`: the result was inactive.

On to `Fc1cccc2sc(Nc3nnc(-c4ccco4)o3)nc12`, for which the activation is 354% (active).

As to `Cc1ccc(-n2cnnn2)c2cccnc12`, the result was inactive.

Consider `CC1(C)Cc2c(sc3[nH]c(=S)n(Cc4ccccc4)c(=O)c23)CO1`, for which the activation is 191% (active).

Take `O=C(/C=C/c1ccc(Br)cc1)NC(=S)Nc1ccc(S(=O)(=O)Nc2nccs2)cc1`: the result was inactive.

As to `Cc1cccc(NC(=S)NNC(=O)c2cc3c(s2)CCC(C)C3)c1C` (stereo not given), the activation is 192% (active).

As to `O=C(NC(=S)Nc1ccccc1N1CCOCC1)c1cccc([N+](=O)[O-])c1`, the result was inactive.

For the compound `CN1c2ccccc2C(O)=C(C(=S)Nc2ccc(Cl)cc2)S1(=O)=O`, the activation was 139% (active).

As to `NC(=O)c1ccccc1NC(=O)N1CCOCC1`, the outcome was inactive.

As for `CCN(CC)CC(=O)Nc1ccc2c(c1)Nc1ccccc1CC2`, the activation is 234% (active).

For the compound `S=C(N/N=C/c1ccccc1Cl)Nc1cccc(Cl)c1Cl`, the outcome was inactive.

For the compound `Cc1cccc(-c2n[nH]c(=S)n2/N=C/c2cccs2)c1`, the activation is 138% (active).

For `Cc1onc(-c2ccccc2Cl)c1C(=O)Nc1ccccc1O`, the outcome was inactive.

As for `O=C(COC(=O)c1cc(NS(=O)(=O)c2cccs2)ccc1O)Nc1cc(Cl)ccc1Cl`, the outcome was inactive.

For `CCc1ccc(NC(=O)CSc2nc3ccsc3c(=O)n2CCC(=O)O)cc1`, the activation is 148% (active).

Regarding `COc1ccc(OC)c(-c2cc(C(=O)N3CCN(c4ccccc4)CC3)no2)c1`, the outcome was inactive.

Regarding `COC(=O)c1cccnc1NC(=S)NC1CCCCC1`, the activation was 208% (active).

As for `COc1cccc(-c2cn(-c3cccc(C(F)(F)F)c3)c(=S)[nH]2)c1`, the outcome was inactive.

Take `S=c1nn[nH]n1C12CC3CC(CC(C3)C1)C2`: the activation is 206% (active).

`CCC(C)c1ccccc1OCCCNC1CCCC1` (stereo not given): the outcome was inactive.

Regarding `Cc1ccc(-c2n[nH]c(=S)nc2-c2ccc(C)cc2)cc1`, the activation is 160% (active).

Turning to `Fc1ccc(SCCc2ccncc2)cc1`, the result was inactive.

Consider `CCc1nnc(NC(=O)c2ccc(S(=O)(=O)N(CC)Cc3ccccc3)cc2)o1`, for which the activation was 254% (active).

Turning to `O=C(COc1ccccc1F)Nc1ccc(S(=O)(=O)NCc2ccco2)cc1`, the result was inactive.

For `C=CCn1c(SCC(N)=O)nc2scc(-c3ccc(C)o3)c2c1=O`, the activation is 223% (active).

With `CN=C1c2cc3cc(OC)ccc3n2CCN1Cc1ccccc1`, the result was inactive.

Consider `O=C(NC(=S)NCCC1=CCCCC1)c1ccco1`, for which the activation was 324% (active).

In the case of `S=c1nc[nH]c2c1cnn2-c1ccccc1`, the activation is 168% (active).

Regarding `O=C(NN1C(=O)C2C(c3ccccc3)C=CC(c3ccccc3)C2C1=O)c1ccncc1` (stereo not given), the activation was 176% (active).

As to `CC(C)c1nc2oc3c(NCC4CCCO4)ncnc3c2c2c1COC(C)(C)C2` (stereo not given), the result was inactive.

For the compound `COc1ccccc1NC(=O)C(=O)NNC(=O)c1ccco1`, the activation is 240% (active).

Turning to `O=P(CCCCCCCCCP(=O)(c1ccccc1)c1ccccc1)(c1ccccc1)c1ccccc1`, the activation was 256% (active).

Another assay has as its target Potassium voltage-gated channel subfamily KQT member 1 (Homo sapiens) (UniProt P51787). The assay can be described thus: KCNQ1 potassium channel potentiators, confirmation, FluxOR thallium flux, CHO cells, duplicates (AID 493007;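 active = potentiation averaged over duplicate wells exceeding buffer-only control mean by more than 3 SD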;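 for outcome: cells depolarized by a potassium plus thallium sulfate stimulus after compound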;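 for potentiation: 0% = buffer-only wells and 100% = R-L3 activator control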). Particulars: KCNQ1 cell line, FluxOR thallium flux fluorescence, at 10 µM; active compounds read high, % of reference activator effect, buffer zero. Summed up: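 Assay system: CHO cells carrying KCNQ1 | Controls: Buffer and R-L3 controls | Schedule: FluxOR dye loading 90 min, compound exposure 20 min, room temperature | Read-out: Baseline-normalized fluorescence change, percent of buffer-to-R-L3 range | Replicates: Each compound tested in duplicate | Technique: Kinetic thallium influx fluorescence with FluxOR dye, 10 s baseline, 110 s post-stimulus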
As to `COCCn1c(=S)[nH]c2sc3c(c2c1=O)CCC(C)C3` (stereo not given), the potentiation was 191% (active).

As for `Cc1ccc(C)c(NC(=S)NC(=O)c2cncc(Br)c2)c1`, the potentiation was 18.5% (active).

With `CCOC(=O)C1CCN(C(=O)c2c(C)oc3c2C(=O)c2ccccc2C3=O)CC1`, the result was inactive.

On to `O=C(NC(=S)Nc1ccccc1N1CCCCC1)c1ccc(F)cc1Cl`, for which the potentiation was 49.5% (active).

On to `COc1ccc(C2c3ccc4ccccc4c3Oc3ncn(CCCO)c(=N)c32)cc1` (stereo not given), for which the outcome was inactive.

Take `O=S(=O)(NCCOc1ccccc1)c1ccc2ccccc2c1`: the outcome was inactive.

Consider `Oc1[nH]c2ccc(Br)cc2c1N=NC(=S)NCC1CCCO1` (stereo not given), for which the potentiation is 37.5% (active).

For `CNc1ccccc1C(=O)OC(C)C(=O)Nc1ccc(Cl)cn1` (stereo not given), the outcome was inactive.

For the compound `O=C(NCCCn1ccnc1)c1cc(C2CC2)on1`, the result was inactive.

In the case of `Fc1cccc2sc(Nc3nnc(-c4ccco4)o3)nc12`, the potentiation was 100% (active).

For `Cc1ccc(-n2cnnn2)c2cccnc12`, the result was inactive.

As for `CC1(C)Cc2c(sc3[nH]c(=S)n(Cc4ccccc4)c(=O)c23)CO1`, the potentiation was 63% (active).

In the case of `O=C(/C=C/c1ccc(Br)cc1)NC(=S)Nc1ccc(S(=O)(=O)Nc2nccs2)cc1`, the result was inactive.

In the case of `Cc1cccc(NC(=S)NNC(=O)c2cc3c(s2)CCC(C)C3)c1C` (stereo not given), the potentiation was 55.5% (active).

Take `O=C(NC(=S)Nc1ccccc1N1CCOCC1)c1cccc([N+](=O)[O-])c1`: the result was inactive.

In the case of `CN1c2ccccc2C(O)=C(C(=S)Nc2ccc(Cl)cc2)S1(=O)=O`, the result was inactive.

Consider `NC(=O)c1ccccc1NC(=O)N1CCOCC1`, for which the outcome was inactive.

As to `CCN(CC)CC(=O)Nc1ccc2c(c1)Nc1ccccc1CC2`, the potentiation is 98% (active).

In the case of `S=C(N/N=C/c1ccccc1Cl)Nc1cccc(Cl)c1Cl`, the potentiation is 71% (active).

With `Cc1cccc(-c2n[nH]c(=S)n2/N=C/c2cccs2)c1`, the potentiation is 22.5% (active).

In the case of `Cc1onc(-c2ccccc2Cl)c1C(=O)Nc1ccccc1O`, the result was inactive.

Regarding `O=C(COC(=O)c1cc(NS(=O)(=O)c2cccs2)ccc1O)Nc1cc(Cl)ccc1Cl`, the outcome was inactive.

With `CCc1ccc(NC(=O)CSc2nc3ccsc3c(=O)n2CCC(=O)O)cc1`, the potentiation is 33% (active).

Consider `COc1ccc(OC)c(-c2cc(C(=O)N3CCN(c4ccccc4)CC3)no2)c1`, for which the result was inactive.

Consider `COC(=O)c1cccnc1NC(=S)NC1CCCCC1`, for which the potentiation is 36.5% (active).

Consider `COc1cccc(-c2cn(-c3cccc(C(F)(F)F)c3)c(=S)[nH]2)c1`, for which the result was inactive.

On to `S=c1nn[nH]n1C12CC3CC(CC(C3)C1)C2`, for which the potentiation is 51.5% (active).

With `CCC(C)c1ccccc1OCCCNC1CCCC1` (stereo not given), the result was inactive.

As to `Cc1ccc(-c2n[nH]c(=S)nc2-c2ccc(C)cc2)cc1`, the potentiation was 32% (active).

`Fc1ccc(SCCc2ccncc2)cc1`: the outcome was inactive.

On to `CCc1nnc(NC(=O)c2ccc(S(=O)(=O)N(CC)Cc3ccccc3)cc2)o1`, for which the potentiation is 107% (active).

As for `O=C(COc1ccccc1F)Nc1ccc(S(=O)(=O)NCc2ccco2)cc1`, the outcome was inactive.

On to `C=CCn1c(SCC(N)=O)nc2scc(-c3ccc(C)o3)c2c1=O`, for which the potentiation is 79.5% (active).

With `CN=C1c2cc3cc(OC)ccc3n2CCN1Cc1ccccc1`, the outcome was inactive.

As to `O=C(NC(=S)NCCC1=CCCCC1)c1ccco1`, the potentiation is 97% (active).

For the compound `S=c1nc[nH]c2c1cnn2-c1ccccc1`, the potentiation is 29.5% (active).

Regarding `O=C(NN1C(=O)C2C(c3ccccc3)C=CC(c3ccccc3)C2C1=O)c1ccncc1` (stereo not given), the potentiation is 18% (active).

Take `CC(C)c1nc2oc3c(NCC4CCCO4)ncnc3c2c2c1COC(C)(C)C2` (stereo not given): the outcome was inactive.

Regarding `COc1ccccc1NC(=O)C(=O)NNC(=O)c1ccco1`, the potentiation is 62.5% (active).

With `O=P(CCCCCCCCCP(=O)(c1ccccc1)c1ccccc1)(c1ccccc1)c1ccccc1`, the potentiation was 96.5% (active).
